From ChEMBL document CHEMBL1155462, “Structure-activity relationship for thiohydantoin androgen receptor antagonists for castration-resistant prostate cancer (CRPC)” (J Med Chem, 2010)
Activity calls are given as the source filed them. The rule behind the calls is not given here.

What was measured:
LNCaP [1] = test: Inhibition of prostate specific antigen expression in human LNCAP cells in presence of fetal bovine serum; assay type: functional, cell-based
[2] = biological target: T1, Androgen receptor (Rattus norvegicus) (UniProt P15207); test: Antagonist activity at androgen receptor in rat prostate gland at 1.25 to 10 uM by luciferase reporter gene assay; assay type: functional, tissue-based
T1 sequence (whole entry): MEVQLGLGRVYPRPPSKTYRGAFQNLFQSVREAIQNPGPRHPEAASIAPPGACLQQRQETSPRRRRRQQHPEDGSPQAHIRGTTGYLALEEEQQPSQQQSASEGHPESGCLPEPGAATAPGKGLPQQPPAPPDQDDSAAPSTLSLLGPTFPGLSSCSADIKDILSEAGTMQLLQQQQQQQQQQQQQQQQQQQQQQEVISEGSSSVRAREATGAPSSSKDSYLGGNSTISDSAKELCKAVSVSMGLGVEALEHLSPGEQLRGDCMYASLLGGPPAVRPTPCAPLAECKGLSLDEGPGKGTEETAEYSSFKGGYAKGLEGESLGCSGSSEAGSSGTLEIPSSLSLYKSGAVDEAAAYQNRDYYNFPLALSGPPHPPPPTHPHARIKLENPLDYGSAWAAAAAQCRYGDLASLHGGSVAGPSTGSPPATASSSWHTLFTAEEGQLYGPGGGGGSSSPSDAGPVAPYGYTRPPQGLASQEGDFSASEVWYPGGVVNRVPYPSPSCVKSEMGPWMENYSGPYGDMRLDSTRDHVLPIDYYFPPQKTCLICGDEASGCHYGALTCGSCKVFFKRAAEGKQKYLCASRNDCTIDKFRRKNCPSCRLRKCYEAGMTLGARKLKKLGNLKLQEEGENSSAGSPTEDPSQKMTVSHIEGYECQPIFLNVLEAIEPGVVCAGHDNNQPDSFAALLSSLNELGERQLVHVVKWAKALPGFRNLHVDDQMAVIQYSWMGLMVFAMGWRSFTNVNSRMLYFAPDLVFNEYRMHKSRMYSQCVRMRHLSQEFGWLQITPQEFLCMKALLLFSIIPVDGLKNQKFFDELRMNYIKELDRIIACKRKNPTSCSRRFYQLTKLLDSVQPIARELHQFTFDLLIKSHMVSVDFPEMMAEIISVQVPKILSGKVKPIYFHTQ

[3] = biological target: T1, Androgen receptor (Rattus norvegicus); test: Antagonist activity at androgen receptor in rat prostate gland at 0.625 to 20 uM by luciferase reporter gene assay; assay type: functional, tissue-based
LNCaP [4] = test: Inhibition of prostate specific antigen expression in human LNCAP cells at 0.625 to 20 uM in presence of fetal bovine serum; assay type: functional, cell-based
LNCaP [5] = test: Inhibition of prostate specific antigen secretion in human LNCAP cells expressing androgen receptor at 100 to 1000 nM in presence of charcoal stripped serum; assay type: functional, cell-based
Method in brief: (§1)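 LNCaP/AR cells were made by viral infection with an AR cDNA to express 3–5 fold higher AR levels, mimicking CRPC. They were assayed in charcoal-stripped serum to mimic androgen depletion. Read-out was PSA level, with DMSO as the vehicle.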

LNCaP [6] = test: Inhibition of prostate specific antigen expression in human LNCAP cells at 1.25 to 10 uM in presence of fetal bovine serum; assay type: functional, cell-based
LNCaP [7] = test: Inhibition of prostate specific antigen secretion in human LNCAP cells expressing androgen receptor at 1.25 to 10 uM in presence of charcoal stripped serum; assay type: functional, cell-based; method in brief: as §1
LNCaP [8] = test: Inhibition of prostate specific antigen expression in human LNCAP cells at 0.625 to 5 uM in presence of fetal bovine serum; assay type: functional, cell-based
LNCaP [9] = test: Inhibition of prostate specific antigen expression in human LNCAP cells at 100 to 1000 nM in presence of fetal bovine serum; assay type: functional, cell-based

## N#Cc1ccc(N2C(=O)C3(CCC3)N(c3ccc(/C=C/CO)cc3)C2=S)cc1C(F)(F)F
LNCaP [1]
  IC50: 0.1 µM

## N#Cc1ccc(N2C(=O)C3(CCC3)N(c3ccc(O)cc3F)C2=S)cc1C(F)(F)F
[2]
  Activity: Active

## CCC1C(=O)N(c2ccc(C#N)c(C(F)(F)F)c2)C(=S)N1c1ccc(C)cc1 (stereo not drawn)
[3]
  Activity: inactive

## CC1(C)C(=O)N(c2ccc(C#N)c(C(F)(F)F)c2)C(=S)N1c1ccc(N)cc1
LNCaP [4]
  Activity: Active
[3]
  Activity: Active

## CNC(=O)c1ccc(N2C(=S)N(c3ccc(C#N)c(C(F)(F)F)c3)C(=O)C2(C)C)cc1F
LNCaP [5]
  Activity: Active

## Cc1ccc(N2/C(=N/c3ccc(C#N)c(C(F)(F)F)c3)S/C(=N\C(=S)Nc3ccc(C#N)c(C(F)(F)F)c3)C2(C)C)cc1
LNCaP [6]
  Activity: Active
[2]
  Activity: Active

## Cc1ccc(N2C(=S)N(c3ccc(C#N)c(C(F)(F)F)c3)C(=O)C23CCCCCCC3)cc1
LNCaP [4]
  Activity: inactive

## CC1(C)C(=O)N(c2ccc(C#N)c(C(F)(F)F)c2)C(=S)N1CCCCCCCN=[N+]=[N-]
LNCaP [4]
  Activity: Active

## CCCC1C(=O)N(c2ccc(C#N)c(C(F)(F)F)c2)C(=S)N1c1ccc(C)cc1 (stereo not drawn)
[3]
  Activity: inactive

## CC1(C)C(=O)N(c2ccc(C#N)c(C(F)(F)F)c2)C(=S)N1CCCCCCN=[N+]=[N-]
LNCaP [4]
  Activity: Active

## N#Cc1ccc(N2C(=O)C3(CCC3)N(c3ccc(CCC(=O)NCCO)cc3)C2=S)cc1C(F)(F)F
LNCaP [7]
  inhibition: Active

## N#Cc1ccc(N2C(=O)C3(CCC3)N(c3ccc(CCCC(N)=O)cc3)C2=S)cc1C(F)(F)F
LNCaP [7]
  inhibition: Active

## CC1(C)C(=O)N(c2ccc(C#N)c(C(F)(F)F)c2)C(=S)N1c1ccc(O)cc1
LNCaP [4]
  Activity: Active
[3]
  Activity: Active
LNCaP [8]
  Activity: Active

## N#Cc1ccc(N2C(=O)C3(CCC3)N(c3ccc(C=O)cc3)C2=S)cc1C(F)(F)F
LNCaP [1]
  IC50: 0.2 µM

## CCC1(CC)C(=O)N(c2ccc(C#N)c(C(F)(F)F)c2)C(=S)N1c1ccc(C)cc1
[3]
  Activity: inactive

## CC1(C)C(=O)N(c2ccc(C#N)c(C(F)(F)F)c2)C(=S)N1c1ccc(N=[N+]=[N-])cc1
LNCaP [4]
  Activity: Active
[3]
  Activity: Active

## Cc1ccc(N2C(=S)N(c3ccc(C#N)c(C(F)(F)F)c3)/C(=N\C(=S)Nc3ccc(C#N)c(C(F)(F)F)c3)C2(C)C)cc1
LNCaP [6]
  Activity: Active
[2]
  Activity: Active

## Cc1ccc(N2C(=S)N(c3ccc(C#N)c(C(F)(F)F)c3)/C(=N\C(=S)Nc3ccc(C#N)c(C(F)(F)F)c3)C23CCC3)cc1
LNCaP [6]
  Activity: Active
[2]
  Activity: Active

## Cc1ccc(N2C(=S)N(c3ccc(C#N)c(C(F)(F)F)c3)/C(=N\C(=S)Nc3ccccc3)C23CCC3)cc1
LNCaP [6]
  Activity: Active
[2]
  Activity: Active

## Cc1ccc(N2/C(=N/c3ccc(C#N)c(C(F)(F)F)c3)S/C(=N\C(=S)Nc3ccc(C#N)c(C(F)(F)F)c3)C23CCC3)cc1
LNCaP [6]
  Activity: Active
[2]
  Activity: Active

## Cc1ccc(N2CC(=O)N(c3ccc(C#N)c(C(F)(F)F)c3)C2=S)cc1
[3]
  Activity: inactive

## CNC(=O)CCc1ccc(N2C(=S)N(c3ccc(C#N)c(C(F)(F)F)c3)C(=O)C23CCC3)cc1
LNCaP [7]
  inhibition: Active

## COC(=O)c1ccc(N2C(=S)N(c3ccc(C#N)c(C(F)(F)F)c3)C(=O)C2(C)C)cc1
[2]
  Activity: Active

## CC(O)c1ccc(N2C(=S)N(c3ccc(C#N)c(C(F)(F)F)c3)C(=O)C23CCC3)cc1 (stereo not drawn)
LNCaP [1]
  IC50: 0.2 µM

## Cc1ccc(N2C(=S)N(c3ccc(C#N)c(C(F)(F)F)c3)C(=O)C23CCCCC3)cc1
LNCaP [4]
  Activity: inactive

## CC1(C)C(=O)N(c2ccc(C#N)c(C(F)(F)F)c2)C(=S)N1c1ccc(C(F)(F)F)cc1
LNCaP [6]
  Activity: Active

## N#CCCCc1ccc(N2C(=S)N(c3ccc(C#N)c(C(F)(F)F)c3)C(=O)C23CCC3)cc1
LNCaP [9]
  Activity: Active

## CC1(C)C(=O)N(c2ccc(C#N)c(C(F)(F)F)c2)C(=S)N1c1ccccc1
LNCaP [4]
  Activity: Active
[3]
  Activity: Active

## CNC(=O)c1ccc(N2C(=S)N(c3ccc(C#N)c(C(F)(F)F)c3)C(=O)C23CCCC3)cc1F
LNCaP [5]
  Activity: Active

## CS(=O)(=O)N1CCN(c2ccc(N3C(=S)N(c4ccc(C#N)c(C(F)(F)F)c4)C(=O)C34CCC4)cc2)CC1
LNCaP [7]
  inhibition: Active

## CC/N=C1\N(c2ccc(C#N)c(C(F)(F)F)c2)C(=S)N(c2ccc(C)cc2)C1(C)C
LNCaP [6]
  Activity: Active
[2]
  Activity: Active

## N#Cc1ccc(N2C(=O)C3(CCC3)N(c3ccc(O)cc3)C2=S)cc1C(F)(F)F
LNCaP [6]
  Activity: Active

## N#Cc1ccc(N2C(=O)C3(CCC3)N(c3ccc(CO)cc3)C2=S)cc1C(F)(F)F
LNCaP [1]
  IC50: 0.2 µM

## N#Cc1ccc(N2C(=O)C3(CCC3)N(c3ccc(-c4ccccc4)cc3)C2=S)cc1C(F)(F)F
LNCaP [6]
  Activity: Active

## CC1(C)C(=O)N(c2ccc(C#N)c(C(F)(F)F)c2)C(=S)N1CCCN=[N+]=[N-]
LNCaP [4]
  Activity: Active

## CC1(C)C(=O)N(c2ccc(C#N)c(C(F)(F)F)c2)C(=S)N1CCCCO
LNCaP [4]
  Activity: Active
LNCaP [6]
  Activity: Active

## Cc1ccc(N2C(=S)N(c3ccc(C#N)c(C(F)(F)F)c3)C(=O)C23CCN(C)CC3)cc1
LNCaP [4]
  Activity: inactive

## CNC(=O)c1ccc(N2C(=S)N(c3ccc(C#N)c(C(F)(F)F)c3)C(=O)C2(C)C)cc1
[2]
  Activity: Active

## Cc1ccc(N2C(=S)N(c3ccc(C#N)c(C(F)(F)F)c3)C(=N)C23CCC3)cc1
LNCaP [6]
  Activity: Active
LNCaP [8]
  Activity: Active

## Cc1ccc(N2C(=S)N(c3ccc(C#N)c(C(F)(F)F)c3)C(=O)C2(C)CF)cc1 (stereo not drawn)
LNCaP [8]
  Activity: Active

## N#Cc1ccc(N2C(=O)C3(CCC3)N(c3ccccc3C(=O)O)C2=S)cc1C(F)(F)F
LNCaP [8]
  Activity: inactive

## Cc1ccc(N2C(=S)N(c3ccc(C#N)c(C(F)(F)F)c3)C(=O)C2C)cc1 (stereo not drawn)
[3]
  Activity: inactive

## N#Cc1ccc(N2C(=O)C3(CCC3)N(c3ccc(N4CCNCC4)cc3)C2=S)cc1C(F)(F)F
LNCaP [7]
  inhibition: Active

## CCC1(C)C(=O)N(c2ccc(C#N)c(C(F)(F)F)c2)C(=S)N1c1ccc(C)cc1 (stereo not drawn)
[3]
  Activity: inactive

## CN(C)C(=O)CCCc1ccc(N2C(=S)N(c3ccc(C#N)c(C(F)(F)F)c3)C(=O)C23CCC3)cc1
LNCaP [9]
  Activity: Active

## Cc1ccccc1N1C(=S)N(c2ccc(C#N)c(C(F)(F)F)c2)C(=O)C12CCC2
LNCaP [8]
  Activity: Active

## CS(=O)(=O)c1ccc(N2C(=S)N(c3ccc(C#N)c(C(F)(F)F)c3)C(=O)C23CCC3)cc1
[2]
  Activity: Active

## Cc1ccc(N2C(=S)N(c3ccc(C#N)c(C(F)(F)F)c3)C(=N)C2(C)C)cc1
LNCaP [8]
  Activity: Active

## CC1(C)C(=O)N(c2ccc(C#N)c(C(F)(F)F)c2)C(=S)N1CCCCCN=[N+]=[N-]
LNCaP [4]
  Activity: Active

## Cc1ccc(N2C(=S)N(c3ccc(C#N)c(C(F)(F)F)c3)C(=O)C2(CCl)CCl)cc1
LNCaP [8]
  Activity: inactive

## N#Cc1ccc(N2C(=O)C3(CCC3)N(c3ccc(CCC(N)=O)cc3)C2=S)cc1C(F)(F)F
LNCaP [7]
  inhibition: Active

## CC1(C)C(=S)N(c2ccc(C#N)c(C(F)(F)F)c2)C(=S)N1c1ccc(O)cc1
LNCaP [8]
  Activity: Active

## CNC(=O)c1ccc(N2C(=S)N(c3ccc(C#N)c(C(F)(F)F)c3)C(=O)C23CCC3)cc1
[2]
  Activity: Active

## CC1(C)C(=O)N(c2ccc(C#N)c(C(F)(F)F)c2)C(=O)N1c1ccc(O)cc1
LNCaP [8]
  Activity: Active
[2]
  Activity: Active

## CCC1(C)C(=O)N(c2ccc(C)cc2)C(=S)N1c1ccc(C#N)c(C(F)(F)F)c1 (stereo not drawn)
[3]
  Activity: inactive

## CCC1(CC)C(=O)N(c2ccc(C)cc2)C(=S)N1c1ccc(C#N)c(C(F)(F)F)c1
[3]
  Activity: inactive

## Cc1ccc(N2C(=S)N(c3ccc(C#N)c(C(F)(F)F)c3)C(=O)C23CCCC3)cc1
LNCaP [4]
  Activity: Active
LNCaP [6]
  Activity: Active

## Cc1ccc(N2C(=S)N(c3ccc(C#N)c(C(F)(F)F)c3)C(=O)C23CCCCCC3)cc1
LNCaP [4]
  Activity: inactive

## Cc1ccc(N2C(=S)N(c3ccc(C#N)c(C(F)(F)F)c3)/C(=N\C(=S)Nc3ccc(C#N)c(C(F)(F)F)c3)C2(C)CF)cc1 (stereo not drawn)
LNCaP [6]
  Activity: Active
[2]
  Activity: Active

## C/N=C1\N(c2ccc(C#N)c(C(F)(F)F)c2)C(=S)N(c2ccc(C)cc2)C12CCC2
LNCaP [6]
  Activity: Active
[2]
  Activity: Active

## N#Cc1ccc(N2C(=O)C3(CCC3)N(c3ccc(/C=C/C(N)=O)cc3)C2=S)cc1C(F)(F)F
LNCaP [1]
  IC50: 0.1 µM
